Assay outcomes from PubChem BioAssay.
Compounds with a hit are over-represented: about 4% of the library has one in this group of screens.
SIRT5 block = blocks human SIRT5 desuccinylation of peptide; Purified SirT5, succinyl-peptide AMC, trypsin-coupled fluorescence; Q9NXA8; inhibition, % at 15 µM; actives 1.1% (n = 330,000); in the data active = inhibition above about 15%
Target sequence (Q9NXA8 whole entry, looked up): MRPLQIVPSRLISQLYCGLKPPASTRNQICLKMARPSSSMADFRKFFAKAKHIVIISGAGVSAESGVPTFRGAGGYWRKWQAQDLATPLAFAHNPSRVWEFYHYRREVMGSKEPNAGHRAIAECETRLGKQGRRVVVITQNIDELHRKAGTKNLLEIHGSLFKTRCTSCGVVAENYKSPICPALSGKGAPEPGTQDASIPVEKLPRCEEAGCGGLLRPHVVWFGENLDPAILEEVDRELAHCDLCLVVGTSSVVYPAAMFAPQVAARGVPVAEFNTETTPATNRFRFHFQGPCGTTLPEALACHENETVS
C2C12 statin = protects C2C12 myotubes from simvastatin toxicity | AID 602340 | actives 0.78% (n = 330,000) | rescue of ATP level, % at 7.49 µM | ATP luminescence, 48 h; scaled: DMSO 0, geranylgeraniol control 100;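 active = mean ATP rescue above about 67%, or every replicate alone reaching that limit, limit read from the data, passing the limit was not always enough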;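 note: myotubes were challenged with 10 µM simvastatin during compound exposure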
E-selectin induc = E-selectin induction on HUVECs | activation, % at 7.58 µM | AID 686992 | HUVEC E-selectin immunofluorescence imaging; normalized: neutral wells 0, TNF-alpha wells 100 | actives 0.37% (n = 260,000);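 active = mean E-selectin-positive cell signal at least 10% of the positive control, reached in at least 60% of replicates, without over 20% cell loss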
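Test system: HUVEC | Signal: Immunofluorescence imaging | Read-out: Percent E-selectin-positive cells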
Ecoli rRNA inh = inhibitors of bacterial rRNA selective over humanized ribosomes; E. coli WT GFP vs humanized-ribosome RFP mutants, fluorescence, 24 h; stronger effect = lower value; DMSO median 0, no signal -100; actives 1.6% (n = 350,000); AID 720706; GFP signal change (wild-type ribosome), % (concentration not given with the values);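 active = significant combined selectivity score with lowered wild-type GFP, culture density cut under 30%, mutant RFP and density less affected; inactive = any of these conditions unmet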
FN deposition inh = fibronectin deposition inhibition. actives 0.086% (n = 350,000). inhibition, % at 12.6 µM. AH1F fibroblasts, Alexa488-fibronectin deposition fluorescence, overnight. AID 743247;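 active = mean inhibition across replicates of 30% or more, regardless of how many single replicates reach that level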
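Test system: AH1F fibroblast monolayer depositing Alexa488-labelled fibronectin into matrix. Input: 10000 cells per well. Technique: fluorescence, ex 485 nm, em 525 nm. Buffer or medium: DMEM plus 2% serum, read in PBS. Timing: 1 h cell adhesion before compound, then overnight fibronectin incubation. Compound: single dose, pinned. Read-out basis: inhibition from reduced deposited-fibronectin fluorescence.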
FGF22 binding = binders of recombinant human FGF22 by thermal shift; Q9HCT0; SYPRO orange fluorescence; percent of sucrose octasulfate shift, DMSO zero; activity (Tm shift, normalised), % at 9.99 µM; actives 1.5% (n = 340,000);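 active = mean Tm shift, scaled 0 neutral to 100 positive control, at about 1.3% or above, every replicate too, limit read from the data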
Target sequence (Q9HCT0 whole entry, looked up): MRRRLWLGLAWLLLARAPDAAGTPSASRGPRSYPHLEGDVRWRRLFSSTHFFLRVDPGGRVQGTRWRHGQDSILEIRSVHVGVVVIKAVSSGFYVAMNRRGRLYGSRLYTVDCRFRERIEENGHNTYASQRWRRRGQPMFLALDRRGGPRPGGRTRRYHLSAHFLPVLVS
Of the large screens only hits and unclear results are named; the others gave an inactive call.

COC(CNC(=O)C1CCCN(S(=O)(=O)c2c(C)noc2/C=C/c2cccs2)C1)OC (stereo not given)	FGF22 binding 1.4 (no result: C2C12 statin)
CCc1nnc(NS(=O)(=O)c2ccc(NC(=S)NC(=O)/C=C/c3ccc(OC)cc3)cc2)s1	none (no result: SIRT5 block, C2C12 statin, Ecoli rRNA inh, FGF22 binding)
CCOC(=O)Cc1csc(NC(=O)Nc2cccc(OC)c2)n1	Ecoli rRNA inh -29 (no result: E-selectin induc)
Cc1noc(C)c1S(=O)(=O)Nc1ccc2c(c1)C(=O)N([C@@H](C)CO)C[C@H](C)[C@H](CN(C)Cc1ccc3c(c1)OCO3)OCCCC[C@H](C)O2	none (no result: C2C12 statin, FN deposition inh)
Cc1c(CN2CCCC(CO)(Cc3cccc(Cl)c3)C2)cnn1C (stereo not given)	C2C12 statin inconclusive, FGF22 binding 43
O=C(C[C@@H]1CC[C@@H](NC(=O)c2cccnc2)[C@@H](CO)O1)NCCN1CCCCC1	none
COc1cc(NC(=O)c2cccc(C)c2)c(OC)cc1NC(=O)CN1CCCCC1	FGF22 binding 43 (no result: C2C12 statin)
Cc1ccc(-n2c(C3CC3c3ccc(Cl)cc3)n[nH]c2=S)cc1 (stereo not given)	Ecoli rRNA inh -33 (no result: E-selectin induc, FN deposition inh)
C[C@H](CO)N1C[C@H](C)[C@H](CN(C)S(=O)(=O)c2cccc(F)c2)Oc2ncc(C#CC3CCCCC3)cc2C1=O	SIRT5 block 21
C[C@H](CO)N1C[C@H](C)[C@H](CN(C)Cc2ccc(-c3ccccc3)cc2)Oc2ccc(NC(=O)NC3CCCCC3)cc2C1=O	none (no result: C2C12 statin, FN deposition inh)
COc1cccc(CN(Cc2cccnc2)S(=O)(=O)c2ccc(-n3cnnn3)c(C)c2)c1	Ecoli rRNA inh -25 (no result: E-selectin induc, FN deposition inh)
COc1ccc(NC(=S)NNC(=O)CNc2ccc(Cl)cc2)cc1	FGF22 binding 1.4 (no result: C2C12 statin, E-selectin induc, FN deposition inh)
CCN(CC)CCN(C(=O)Cn1nnc(-c2ccc(OC)c(OC)c2)n1)C(C(=O)NC1CCCC1)c1ccc(F)cc1 (stereo not given)	FGF22 binding 1.7 (no result: E-selectin induc, FN deposition inh)
CN(C)C(CNc1ncnc2sc3c(c12)CCCCC3)c1ccco1 (stereo not given)	Ecoli rRNA inh -38 (no result: C2C12 statin)
COc1ccc(-c2cn(CC[C@@H]3CC[C@H](NC(=O)Nc4ccc(F)cc4)[C@H](CO)O3)nn2)cc1	none (no result: C2C12 statin)
COCCNC(=O)C[C@@H]1C[C@H]2c3cc(NC(=O)Nc4ccc(C(F)(F)F)cc4)ccc3O[C@H]2[C@H](CO)O1	none (no result: FN deposition inh)
c1ccc(-n2cc(CN3CCCC3)c(-c3ccc4c(c3)OCO4)n2)cc1	FGF22 binding 43
O=C1c2ccccc2C(=O)N1OCc1ccc(Cl)cc1	C2C12 statin 68 (no result: SIRT5 block, E-selectin induc, Ecoli rRNA inh, FN deposition inh, FGF22 binding)
Cc1cc(NC(=O)COc2ccccc2C)no1	FGF22 binding 44 (no result: C2C12 statin, E-selectin induc)
Oc1ccc(C[C@H]2CN([C@@H](Cc3ccccc3)CN3CCC[C@@H]3CN3C(=S)NC[C@@H]3Cc3ccccc3)C(=S)N2CC2CCCCC2)cc1	none (no result: SIRT5 block, FN deposition inh)
COc1ccc(/C=C/C(=O)OCC(=O)N2c3ccccc3CC2C)cc1OC (stereo not given)	none (no result: SIRT5 block, FN deposition inh)
COc1ccc(NC(=O)Nc2ccc3c(c2)C(=O)N([C@@H](C)CO)C[C@H](C)[C@@H](CN(C)S(=O)(=O)c2ccc(C)cc2)OCCCC[C@@H](C)O3)cc1	none (no result: C2C12 statin, FN deposition inh)
COCC(=O)N1[C@@H](CO)[C@@H](c2ccccc2)C12CN(Cc1cccc(OC)c1)C2	none (no result: SIRT5 block, C2C12 statin, E-selectin induc, FN deposition inh, FGF22 binding)
Cc1ccc(/C=C/C(=O)c2ccc(C)cc2)cc1	none (no result: SIRT5 block, E-selectin induc, Ecoli rRNA inh, FGF22 binding)
O=C(O)CCN1C(=O)/C(=C\c2cccc(OCC(=O)Nc3ccc(Cl)cc3)c2)SC1=S	Ecoli rRNA inh -30 (no result: E-selectin induc)
COC(=O)[C@@]1(C)[C@H]2C(=O)N(Cc3ccccc3)C(=O)[C@H]2[C@H]2CN=C(SCc3ccc(Cl)cc3)N21	Ecoli rRNA inh -21.1 (no result: E-selectin induc)
C[C@@H]1CN([C@H](C)CO)C(=O)CCCn2cc(nn2)CO[C@@H]1CN(C)S(=O)(=O)c1ccc(F)cc1	none
C[C@H]1c2cccc(O)c2C(O)=C2C(=O)[C@]3(O)C(O)=C(C(N)=O)C(=O)[C@@H](N(C)C)C3[C@@H](O)C21 (stereo not given in full)	none (no result: Ecoli rRNA inh)
Cc1[nH]c2ccccc2c1/C=C(\C#N)C(=O)NCC1CCCO1 (stereo not given)	Ecoli rRNA inh -23 (no result: C2C12 statin)
Cc1nc(-c2cccc(S(=O)(=O)N3CC(C)OC(C)C3)c2)cs1 (stereo not given)	C2C12 statin 115 (no result: SIRT5 block, E-selectin induc, Ecoli rRNA inh, FN deposition inh, FGF22 binding)
CN(C)CCCN(C(=O)c1ccc2c(c1)OCCO2)c1nc2ccc(Cl)cc2s1	Ecoli rRNA inh -46.0
COc1ccc(/C=C/CN2CCCC(CO)(Cc3cccc(Cl)c3)C2)cc1 (stereo not given)	Ecoli rRNA inh -47
COCCCNc1ncnc2c1sc1nc(-c3ccco3)c3c(c12)CC(C)(C)OC3	SIRT5 block 18.9 (no result: C2C12 statin, E-selectin induc)
Cc1cc(C)cc(NC(=S)Nc2ccc(Cl)c(Cl)c2)c1	none (no result: SIRT5 block, E-selectin induc)
C[C@H](CO)N1C[C@H](C)[C@@H](CN(C)Cc2ccc(-c3ccccc3)cc2)Oc2cc(C#CC(C)(C)O)ccc2S1(=O)=O	none
COC(=O)C[C@H]1CC[C@H]2[C@@H](COC[C@@H](O)CN2C(=O)Nc2ccccc2OC)O1	none
COc1ccc2c3c([nH]c2c1)[C@H](CO)N(C(=O)CN(C)C)CC31CCN(Cc2ccccc2)CC1	none (no result: SIRT5 block, C2C12 statin, FN deposition inh)
CCCCCC(=O)Nc1nc(C)c(-c2csc(Nc3cc(Cl)ccc3OC)n2)s1	SIRT5 block 24.2
CCCCOC(=O)c1ccccc1N1C(=O)C2C3CCC(C3)C2C1=O (stereo not given)	C2C12 statin 82.5
COC(=O)C(Cc1ccccc1)NC(=O)c1ccc(C)cc1 (stereo not given)	none (no result: C2C12 statin, E-selectin induc)
CC(C)N(Cc1cc2ccccc2[nH]c1=O)C(=O)c1cccnc1	C2C12 statin 88 (no result: SIRT5 block, E-selectin induc, Ecoli rRNA inh, FN deposition inh, FGF22 binding)
O=C(O)CSc1c(-c2ccccc2)c2cc(Cl)ccc2[nH]c1=O	Ecoli rRNA inh -28 (no result: C2C12 statin)
Cc1cc(C)cc(-n2c(C)cc(/C=N\NC(=O)COc3cccc4cccnc34)c2C)c1	Ecoli rRNA inh -21 (no result: C2C12 statin, E-selectin induc)
O=C(Nc1ccc2c(c1)[C@H]1C[C@@H](CC(=O)N3CCc4ccccc4C3)O[C@@H](CO)[C@H]1O2)c1ccc2c(c1)OCO2	none
COC(=O)c1sc(C(F)(F)F)c(-c2ccccc2)c1S(=O)(=O)N1CCCC1	Ecoli rRNA inh -26
